Published values gathered from unrelated publications.
Each line is one published result; the experiments were not run side by side. In brackets after ≈: the same amount, converted by molar mass.

| SMILES | organism | test | test system | conditions | endpoint | result |
| --- | --- | --- | --- | --- | --- | --- |
| O=C(Nc1c[nH]nc1-c1nc2ccc(CN3CCOCC3)cc2[nH]1)NC1CC1 | Staphylococcus aureus | microbial growth | NCTC8325 | – | MIC | > 30 µM |
| Cc1ccc(C(C)C)cc1OS(=O)(=O)c1ccccc1 | Escherichia coli | microbial growth, broth dilution | ATCC25922 | – | IC50 | 113 µg/mL |
| O=C(O)CN1C(=O)/C(=C/c2c3ccccc3c(-c3ccc(N(c4ccccc4)c4ccccc4)cc3)c3ccccc23)NC1=S | Micrococcus luteus | microbial killing, broth dilution | ATCC10240 | – | MBC | > 1000 µg/mL |
| CNC(=O)c1cc(Oc2ccc(NC(=O)Nc3ccc(Cl)c(C(F)(F)F)c3)c(F)c2)ccn1 | Staphylococcus aureus | microbial growth | NCTC8325 | – | MIC | 3 µM (≈ 1.45 µg/mL) |
| Cc1nn(-c2nc3ccccc3s2)c2c1C(=O)c1ccccc1-2 | Staphylococcus aureus | microbial growth, well diffusion | NCIM5021 | 500 µg/mL | inhibition zone | 11 mm |
| O=C(O)CN1C(=O)/C(=C/c2ccc(-c3ccc(N(c4ccccc4)c4ccccc4)cc3)c3ccccc23)NC1=S | Micrococcus luteus | microbial killing, broth dilution | ATCC10240 | – | MBC | > 1000 µg/mL |
| CC(C)c1nn(-c2nc3ccc(Cl)cc3s2)c2c1C(=O)c1ccccc1-2 | Staphylococcus aureus | microbial growth, well diffusion | NCIM5021 | 250 µg/mL | inhibition zone | 11 mm |
| O=S(=O)(c1cccc2cnccc12)N1CCCNCC1 | Staphylococcus aureus | microbial growth | NCTC8325 | – | MIC | > 30 µM |
| O=C(O)c1ccc(-n2cc(COc3cccc4cccnc34)nn2)cc1 | Escherichia coli | microbial growth, broth dilution | ATCC25922 | – | IC50 | 108 µg/mL (≈ 313 µM) |
| C#CCCCCC(=O)Nc1ccccc1 | Staphylococcus aureus | microbial growth | NCTC8325 | – | MIC | > 100 µM |
| CC(C)Cc1nn(-c2nc3ccc(Br)cc3s2)c2c1C(=O)c1ccccc1-2 | Staphylococcus aureus | microbial growth, well diffusion | NCIM5021 | 1000 µg/mL | inhibition zone | 21 mm |
| COc1cc2ncnc(Nc3ccc(F)c(Cl)c3)c2cc1OCCCN1CCOCC1 | Staphylococcus aureus | microbial growth | NCTC8325 | – | MIC | > 30 µM |
| Cc1ccc(C(C)C)cc1OS(=O)(=O)c1ccc([N+](=O)[O-])cc1 | Escherichia coli | microbial growth, broth dilution | ATCC25922 | – | IC50 | 176 µg/mL (≈ 525 µM) |
| COc1ccc2nc(-n3nc(CC(C)C)c4c3-c3ccccc3C4=O)sc2c1 | Staphylococcus aureus | microbial growth, well diffusion | NCIM5021 | 500 µg/mL | inhibition zone | 12 mm |
| O=C(O)CN1C(=O)/C(=C/c2c3ccccc3c(-c3ccc(N(c4ccccc4)c4ccccc4)cc3)c3ccccc23)SC1=S | Micrococcus luteus | microbial killing, broth dilution | ATCC10240 | – | MBC | 125 µg/mL (≈ 201 µM) |
| Cc1nn(-c2nc3ccc(Br)cc3s2)c2c1C(=O)c1ccccc1-2 | Staphylococcus aureus | microbial growth, well diffusion | NCIM5021 | 125 µg/mL | inhibition zone | 10 mm |
| Cc1ccc(C(C)C)cc1OS(=O)(=O)c1cccs1 | Escherichia coli | microbial growth, broth dilution | ATCC25922 | – | IC50 | 149 µg/mL (≈ 503 µM) |
| CN(C)[C@@H]1C(O)=C(C(N)=O)C(=O)[C@@]2(O)C(O)=C3C(=O)c4c(O)cccc4[C@@](C)(O)[C@H]3C[C@@H]12 | Staphylococcus aureus | microbial growth | NCTC8325 | – | MIC | 0.5 µM (≈ 0.222 µg/mL) |
| Cc1ccc2nc(-n3nc(CC(C)C)c4c3-c3ccccc3C4=O)sc2c1 | Staphylococcus aureus | microbial growth, well diffusion | NCIM5021 | 1000 µg/mL | inhibition zone | 14 mm |
| O=C1NC(=S)N/C1=C\c1ccc(-c2ccc(N(c3ccccc3)c3ccccc3)cc2)cc1 | Micrococcus luteus | microbial killing, broth dilution | ATCC10240 | – | MBC | > 1000 µg/mL |
| O=C1C=C(OCc2cn(-c3ccc([N+](=O)[O-])cc3)nn2)C(=O)c2ccccc21 | Escherichia coli | microbial growth, broth dilution | ATCC25922 | – | IC50 | 396 µg/mL (≈ 1050 µM) |
| O=C1NC(=S)N/C1=C\c1c2ccccc2c(-c2ccc(N(c3ccccc3)c3ccccc3)cc2)c2ccccc12 | Micrococcus luteus | microbial killing, broth dilution | ATCC10240 | – | MBC | > 1000 µg/mL |
| CC(C)Cc1nn(-c2nc3ccc(Cl)cc3s2)c2c1C(=O)c1ccccc1-2 | Staphylococcus aureus | microbial growth, well diffusion | NCIM5021 | 125 µg/mL | inhibition zone | 10 mm |
| O=C(Nc1ccccc1-c1ccc(F)c(F)c1)c1nccnc1C(F)(F)F | Alternaria solani | microbial growth | – | – | EC50 | 0.15 µg/mL (≈ 0.395 µM) |
| Cc1nn(-c2nc3ccc(Cl)cc3s2)c2c1C(=O)c1ccccc1-2 | Staphylococcus aureus | microbial growth, well diffusion | NCIM5021 | 1000 µg/mL | inhibition zone | 11 mm |
| CCN1CCN(Cc2ccc(-c3cc4c(N[C@H](C)c5ccccc5)ncnc4[nH]3)cc2)CC1 | Staphylococcus aureus | microbial growth | NCTC8325 | – | MIC | > 30 µM |
| Cc1ccc(C(C)C)cc1OCc1cn(-c2ccc(F)cc2)nn1 | Escherichia coli | microbial growth, broth dilution | ATCC25922 | – | IC50 | 1580 µg/mL (≈ 4860 µM) |
| O=C(O)CN1C(=O)/C(=C/c2ccc(-c3ccc(N(c4ccccc4)c4ccccc4)cc3)cc2)NC1=S | Micrococcus luteus | microbial killing, broth dilution | ATCC10240 | – | MBC | 31.3 µg/mL (≈ 61.9 µM) |
| COc1ccc(S(=O)(=O)N(C(C)=O)c2ccccc2/C=C/c2cc[n+]([O-])cc2)cc1 | Staphylococcus aureus | microbial growth | NCTC8325 | – | MIC | > 30 µM |
